From article PMC3243070 (European Journal of Medicinal Chemistry, 2011)

Columns and labels:
[1] = biological target: T1, bovine folate binding protein (FBP) (Bos taurus, UniProt P02702)
Method in brief: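 Bovine milk FBP amide-coupled to a CM5 chip (9.5 ng/mm2). Ligands injected in HBS-EP at 30 µL/min (monovalent) or 50 µL/min (dendrimer conjugates). Chip regenerated with 10 mM glycine-HCl pH 2.5. Reference channel subtracted. kon and koff from Langmuir fits, with mass-transport effects checked. KD = koff/kon, averaged over ≥3 measurement sets per concentration with χ2 < 5.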

[2] = biological target: kidney FAR; conditions: cited from earlier work
[3] = biological target: T1, bovine folate binding protein (FBP); conditions: SPR, earlier study; cited from earlier work

T1 sequence (P02702 20-241): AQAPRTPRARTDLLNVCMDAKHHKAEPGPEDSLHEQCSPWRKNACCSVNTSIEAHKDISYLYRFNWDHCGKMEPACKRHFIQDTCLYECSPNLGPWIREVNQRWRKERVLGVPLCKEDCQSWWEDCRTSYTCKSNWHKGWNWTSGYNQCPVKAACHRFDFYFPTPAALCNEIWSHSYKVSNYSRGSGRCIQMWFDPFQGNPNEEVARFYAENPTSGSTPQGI

Row | SMILES | affinity lower than that of FA ([1]; from the SPR KD values) | Kd [2] [nM] | koff [1] [s⁻¹] | kon [1] [M⁻¹ s⁻¹] | Kd [3] [nM]
1 | CN(Cc1cnc2nc(N)nc(N)c2n1)c1ccc(C(=O)N[C@@H](CCC(=O)O)C(=O)O)cc1 [MTX, methotrexate] | ≈ 2 fold | 20 to 100 |  |  | 
2 | Nc1nc2ncc(CNc3ccc(C(=O)N[C@@H](CCC(=O)O)C(=O)O)cc3)nc2c(=O)[nH]1 [FA, folic acid] |  | ~1 | 0.012 | 1100 | 5000
